molecular target: T1, P2X purinoceptor 3 (Homo sapiens) (UniProt P56373); experiment: Antagonist activity at human P2X3 receptor expressed in Xenopus oocytes assessed as reduction in ATP-induced ion current at 10 uM; format: functional, cell-based; parameters: scale not given: the % may be the effect or the level left; conditions: Oocyte
T1 sequence (whole entry): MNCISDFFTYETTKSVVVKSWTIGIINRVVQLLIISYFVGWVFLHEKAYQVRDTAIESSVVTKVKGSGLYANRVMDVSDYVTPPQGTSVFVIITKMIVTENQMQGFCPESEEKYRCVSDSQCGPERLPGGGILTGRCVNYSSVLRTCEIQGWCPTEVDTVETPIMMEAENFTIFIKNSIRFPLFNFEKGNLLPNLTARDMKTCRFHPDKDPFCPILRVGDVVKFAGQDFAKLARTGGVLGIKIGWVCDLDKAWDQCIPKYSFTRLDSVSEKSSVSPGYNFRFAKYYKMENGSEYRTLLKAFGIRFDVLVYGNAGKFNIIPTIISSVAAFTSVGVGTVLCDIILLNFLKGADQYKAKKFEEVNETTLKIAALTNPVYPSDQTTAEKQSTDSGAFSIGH
Procedure, shortened: (§1)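 Two-electrode voltage clamp on Xenopus oocytes made to express the receptor by microinjection of capped cRNA. Currents were evoked by 2 μM ATP, and the test compound was given at 10 μM. The read-out is the percent reduction of the ATP-induced ion current.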

| Activity [%] | SMILES |
| --- | --- |
| 10 | CC12CC3CC(C)(C1)CC(C(=O)NNc1c(Cl)cncc1Cl)(C3)C2 |

molecular target: T2, P2X purinoceptor 7 (Homo sapiens) (UniProt Q99572); experiment: Antagonist activity at human P2X7 receptor expressed in HEK293 cells assessed as inhibition of BzATP-induced ethidium bromide uptake at 10 uM after 2 hrs by fluorescence analysis; conditions: not given
T2 sequence (whole entry): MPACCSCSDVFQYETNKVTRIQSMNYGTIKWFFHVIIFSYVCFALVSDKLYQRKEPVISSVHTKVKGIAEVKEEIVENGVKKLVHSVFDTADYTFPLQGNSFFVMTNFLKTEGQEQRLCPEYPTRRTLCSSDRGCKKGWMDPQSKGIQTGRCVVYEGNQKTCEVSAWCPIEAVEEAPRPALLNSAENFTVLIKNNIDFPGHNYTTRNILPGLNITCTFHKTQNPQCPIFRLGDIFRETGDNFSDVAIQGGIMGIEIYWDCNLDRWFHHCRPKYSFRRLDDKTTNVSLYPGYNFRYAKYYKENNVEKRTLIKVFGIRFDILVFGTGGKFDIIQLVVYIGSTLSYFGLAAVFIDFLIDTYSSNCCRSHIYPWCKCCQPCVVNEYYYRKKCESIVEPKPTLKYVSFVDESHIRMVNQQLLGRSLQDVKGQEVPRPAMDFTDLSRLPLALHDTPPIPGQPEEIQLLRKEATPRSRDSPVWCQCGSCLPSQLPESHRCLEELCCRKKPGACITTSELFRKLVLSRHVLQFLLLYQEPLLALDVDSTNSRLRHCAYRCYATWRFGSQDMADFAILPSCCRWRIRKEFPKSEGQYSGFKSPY

| inhibition [%] | SMILES |
| --- | --- |
| < 20 | O=C(NNc1c(Cl)cncc1Cl)c1ccccc1 |
| < 20 | O=C(NNc1c(Cl)cncc1Cl)c1cc2ccccc2[nH]1 |
| < 20 | O=C(CCc1ccccc1)Nc1c(Cl)cncc1Cl |
| < 20 | O=C(/C=C/c1ccccc1)NNc1c(Cl)cncc1Cl |
| < 20 | O=C(Cc1cccc2ccccc12)NNc1c(Cl)cncc1Cl |
| < 20 | O=C(CCc1ccc(O)cc1)NNc1c(Cl)cncc1Cl |
| < 20 | O=C(NNc1c(Cl)cncc1Cl)C1CC2C=CC1C2 (configuration not stated) |
| < 20 | O=C(NCc1ccccc1)NNc1c(Cl)cncc1Cl |
| < 20 | O=C(CCc1ccccc1)NNc1c(F)cncc1F |
| < 20 | O=C(CCc1ccccc1)NNc1c(F)cccc1F |
| < 20 | O=C(Cc1ccc2ccccc2c1)NNc1c(Cl)cncc1Cl |
| < 20 | CN(Nc1c(Cl)cncc1Cl)C(=O)CCc1ccccc1 |
| < 20 | O=C(CCc1ccccc1)NNc1cc(Cl)nc(Cl)c1 |
| < 20 | Clc1cncc(Cl)c1NNCCCc1ccccc1 |
| < 20 | O=C(CCc1ccccc1)NNc1ccncc1 |

molecular target: T3, P2X purinoceptor 7 (Homo sapiens, UniProt Q99572); experiment: Antagonist activity at human P2X7 receptor in human THP1 cells assessed as inhibition of BzATP-induced IL-1beta release pretreated for 30 mins before bzATP challenge measured after 30 mins by ELISA; conditions: not given
T3 sequence (Q99572 whole entry): T2 sequence (whole entry)

| IC50 [nM] | SMILES |
| --- | --- |
| 42 | O=C(CC1CCCCCC1)NNc1c(Cl)cncc1Cl |
| 1.3 | O=C(NNc1c(Cl)cncc1Cl)C1C2CC3CC(C2)C(Br)C1C3 (configuration not stated) |
| 320 | O=C(CCc1ccccc1)NNc1c(Cl)cncc1Cl |
| 56 | O=C(CCC1CCCCC1)NNc1c(Cl)cncc1Cl |
| 9.2 | CC12CC3CC(C)(C1)CC(C(=O)NNc1c(Cl)cncc1Cl)(C3)C2 |
| 120 | CN([C@@H](Cc1ccc(OS(=O)(=O)c2cccc3cnccc23)cc1)C(=O)N1CCN(c2ccccc2)CC1)S(=O)(=O)c1cccc2cnccc12 |
| 130 | O=C(NNc1c(Cl)cncc1Cl)C1C2CC3CC(C2)CC1C3 (configuration not stated) |

molecular target: T2, P2X purinoceptor 7 (Homo sapiens); experiment: Antagonist activity at human P2X7 receptor expressed in HEK293 cells assessed as inhibition of BzATP-induced ethidium bromide uptake at 20 uM after 2 hrs by fluorescence analysis; format: functional, cell-based; conditions: not given

| inhibition [%] | SMILES |
| --- | --- |
| < 20 | O=C(Cc1ccncc1)NNc1c(Cl)cncc1Cl |

molecular target: T3, P2X purinoceptor 7; experiment: Antagonist activity at human P2X7 receptor expressed in HEK293 cells assessed as inhibition of BzATP-induced ethidium bromide uptake after 2 hrs by fluorescence analysis; format: functional, cell-based; conditions: not given

| IC50 [nM] | SMILES |
| --- | --- |
| 4200 | O=C(NNc1c(Cl)cncc1Cl)C1Cc2ccccc2C1 |
| 1400 | O=C(CCc1ccccc1)NNc1c(Cl)cccc1Cl |
| 210 | O=C(CC1CC2CCC1C2)NNc1c(Cl)cncc1Cl (configuration not stated) |
| 2800 | O=C(NNc1c(Cl)cncc1Cl)C1CC2CCC1C2 (configuration not stated) |
| 370 | O=C(NNc1c(Cl)cncc1Cl)OCc1ccccc1 |
| 620 | O=C(Cc1ccc(Cl)cc1)NNc1c(Cl)cncc1Cl |
| 1400 | O=C(NNc1c(Cl)cncc1Cl)C12CC3CC(CC1C3)C2 |
| 320 | O=C(NNc1c(Cl)cncc1Cl)C1Cc2ccccc21 (racemic) |
| 200 | O=C(CC1CCCCCC1)NNc1c(Cl)cncc1Cl |
| 4.9 | O=C(NNc1c(Cl)cncc1Cl)C1C2CC3CC(C2)C(Br)C1C3 (configuration not stated) |
| 1900 | O=C(CCCCCc1ccccc1)NNc1c(Cl)cncc1Cl |
| 650 | O=C(CCc1ccccc1)NNc1c(Cl)cncc1Cl |
| 770 | O=C(CCCc1ccccc1)NNc1c(Cl)cncc1Cl |
| 380 | O=C(CCC1CCCC1)NNc1c(Cl)cncc1Cl |
| 1200 | O=C(CCCCc1ccccc1)NNc1c(Cl)cncc1Cl |
| 1100 | O=C(NNc1c(Cl)cncc1Cl)C1CCc2ccccc2C1 (racemic) |

| IC50 [nM] | SMILES |
| --- | --- |
| 1200 | O=C(CCc1cccc2ccccc12)NNc1c(Cl)cncc1Cl |
| 950 | O=C(CCCCCCc1ccccc1)NNc1c(Cl)cncc1Cl |
| 730 | O=C(CC1CCCCC1)NNc1c(Cl)cncc1Cl |
| 130 | O=C(CCC1CCCCC1)NNc1c(Cl)cncc1Cl |
| 1500 | COc1ccc(CCC(=O)NNc2c(Cl)cncc2Cl)cc1 |
| 1400 | Cc1ccc(CCC(=O)NNc2c(Cl)cncc2Cl)cc1 |
| 1100 | O=C(CCc1ccc(Cl)cc1)NNc1c(Cl)cncc1Cl |
| 13 | CC12CC3CC(C)(C1)CC(C(=O)NNc1c(Cl)cncc1Cl)(C3)C2 |
| 360 | O=C(CCCC1CCCCC1)NNc1c(Cl)cncc1Cl |
| 2500 | O=C(Cc1ccc(Cl)cc1Cl)NNc1c(Cl)cncc1Cl |
| 1100 | O=C(Cc1ccccc1)NNc1c(Cl)cncc1Cl |
| 900 | O=C(CCc1ccc(F)cc1)NNc1c(Cl)cncc1Cl |
| 280 | CN([C@@H](Cc1ccc(OS(=O)(=O)c2cccc3cnccc23)cc1)C(=O)N1CCN(c2ccccc2)CC1)S(=O)(=O)c1cccc2cnccc12 |
| 340 | O=C(CC1C2CC3CC(C2)CC1C3)NNc1c(Cl)cncc1Cl (configuration not stated) |
| 900 | Cc1cccc(C)c1NNC(=O)CCc1ccccc1 |
| 77 | O=C(NNc1c(Cl)cncc1Cl)C1C2CC3CC(C2)CC1C3 (configuration not stated) |

molecular target: T4, P2X purinoceptor 1 (Mus musculus) (UniProt P51576); experiment: Antagonist activity at mouse P2X1 receptor expressed in Xenopus oocytes assessed as reduction in ATP-induced ion current at 10 uM; format: functional, cell-based; parameters: scale not given: the % may be the effect or the level left; conditions: Oocyte; procedure, shortened: as §1
T4 sequence (whole entry): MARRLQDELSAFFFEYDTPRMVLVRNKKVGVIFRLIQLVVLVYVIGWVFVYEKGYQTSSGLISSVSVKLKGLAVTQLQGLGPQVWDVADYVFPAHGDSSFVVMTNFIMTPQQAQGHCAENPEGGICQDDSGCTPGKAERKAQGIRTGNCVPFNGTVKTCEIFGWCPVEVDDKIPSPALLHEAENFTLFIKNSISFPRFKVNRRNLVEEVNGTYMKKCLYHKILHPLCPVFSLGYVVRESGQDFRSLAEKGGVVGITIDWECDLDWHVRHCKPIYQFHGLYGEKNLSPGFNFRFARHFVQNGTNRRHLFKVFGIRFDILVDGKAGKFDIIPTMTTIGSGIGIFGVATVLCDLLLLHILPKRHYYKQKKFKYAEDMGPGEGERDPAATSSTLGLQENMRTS

| Activity [%] | SMILES |
| --- | --- |
| 10 | CC12CC3CC(C)(C1)CC(C(=O)NNc1c(Cl)cncc1Cl)(C3)C2 |
